Two molecules from ChEMBL document CHEMBL1155063 (Bioorg Med Chem, 2008) can be followed below.

In assay [1] the target is T1, Telomerase reverse transcriptase (Homo sapiens, UniProt O14746). Briefly: Inhibition of telomerase in human H1299 cells at 1 to 20 uM by TRAP assay. The class given is cell-based. The method in brief: (§1)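 Modified TRAP assay using 2 µg total lysate from H1299 lung cancer cells as the telomerase source. Compounds were tested at 1, 5, 10 and 20 µM. Products were resolved on 10% polyacrylamide gels and stained with SYBR Green. A Taq-polymerase internal control was included, along with positive and negative controls.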
T1 sequence (O14746 whole entry): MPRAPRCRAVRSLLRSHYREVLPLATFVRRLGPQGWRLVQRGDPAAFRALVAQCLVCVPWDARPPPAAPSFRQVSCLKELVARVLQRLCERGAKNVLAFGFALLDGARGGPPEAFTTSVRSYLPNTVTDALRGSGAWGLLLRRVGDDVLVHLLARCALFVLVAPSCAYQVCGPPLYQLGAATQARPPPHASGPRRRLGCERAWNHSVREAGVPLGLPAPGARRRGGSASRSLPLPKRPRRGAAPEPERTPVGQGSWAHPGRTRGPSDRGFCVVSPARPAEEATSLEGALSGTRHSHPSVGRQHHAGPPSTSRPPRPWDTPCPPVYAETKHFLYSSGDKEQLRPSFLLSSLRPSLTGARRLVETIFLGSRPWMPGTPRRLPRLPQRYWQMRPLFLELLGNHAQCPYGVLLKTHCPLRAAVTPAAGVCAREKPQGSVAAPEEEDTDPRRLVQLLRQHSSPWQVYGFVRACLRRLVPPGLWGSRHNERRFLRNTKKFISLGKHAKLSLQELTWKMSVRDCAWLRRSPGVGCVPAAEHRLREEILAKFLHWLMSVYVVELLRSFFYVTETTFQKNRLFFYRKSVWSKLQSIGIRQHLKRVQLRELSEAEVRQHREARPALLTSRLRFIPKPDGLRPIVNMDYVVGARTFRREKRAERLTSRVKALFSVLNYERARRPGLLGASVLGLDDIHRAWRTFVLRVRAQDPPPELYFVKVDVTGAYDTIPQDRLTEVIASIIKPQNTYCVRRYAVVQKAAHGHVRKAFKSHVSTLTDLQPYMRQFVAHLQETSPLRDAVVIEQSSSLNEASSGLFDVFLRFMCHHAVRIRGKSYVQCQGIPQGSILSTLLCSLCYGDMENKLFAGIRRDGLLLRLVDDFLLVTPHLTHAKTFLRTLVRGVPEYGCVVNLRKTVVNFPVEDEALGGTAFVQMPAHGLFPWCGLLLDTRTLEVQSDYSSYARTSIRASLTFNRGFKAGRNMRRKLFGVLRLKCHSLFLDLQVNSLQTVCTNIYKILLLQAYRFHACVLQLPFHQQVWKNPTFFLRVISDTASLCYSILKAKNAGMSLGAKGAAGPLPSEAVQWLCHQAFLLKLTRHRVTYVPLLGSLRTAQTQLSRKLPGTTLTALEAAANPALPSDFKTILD

The target of assay [2] is T1, Telomerase reverse transcriptase. Briefly: Inhibition of G-quadruplex-induced human TERT in H1299 cells by TRAP assay. The class given is cell-based. The method in brief: as §1

SMILES strings stand for the structures. The source made the active and inactive calls. The rule behind the calls is not given here.

As for `CCN(CC)CCC(=O)Nc1ccc2c(c1)C(=O)c1cc(NC(=O)CCN(CC)CC)ccc1C2=O`, the result in assay [1] was Active.

As usually defined, the IC50 is the concentration that gives 50% inhibition. `O=C(CCN1CCCC1)Nc1ccc2c(c1)C(=O)c1cc(NC(=O)CCN3CCCC3)ccc1C2=O` returned an IC50 in assay [2] of 6.7 µM. Moreover, the outcome in assay [1] was Active.
